From ChEMBL document CHEMBL2424560, “Structure- and reactivity-based development of covalent inhibitors of the activating and gatekeeper mutant forms of the epidermal growth factor receptor (EGFR)” (J Med Chem, 2013) come the findings set out here.

Calls of active or inactive are those of the source. No cut-off for these calls is given here. Bounds are passed on as bounds.

Data set [1] addresses Epidermal growth factor receptor (Homo sapiens, UniProt P00533, EX19DEL). The data set is classed as cell-based, PC-9.
The nature of data set [2]: (§1) Inhibition of human recombinant N-terminal GST-tagged EGFR L858R/[…] double mutant after 50 mins by HTRF assay. In general terms: Time-resolved FRET reads energy transfer from a long-lived donor to a nearby acceptor.
The target of data set [3] is Epidermal growth factor receptor (Homo sapiens, UniProt P00533, L858R/T790M). The data set is classed as cell-based, NCI-H1975.
The target of data set [4] is T1, Epidermal growth factor receptor (Homo sapiens, UniProt P00533). The data set is classed as cell-based, LoVo.
Data set [5] in a line: Lipophilicity, log D of the compound at pH 7.4. It counts as physicochemical. As to conditions: buffer.
Data set [6] is described as follows: Half life in phosphate buffer at pH 7.4 at 50 uM by LC-MS analysis in presence of glutathione. It counts as physicochemical. As to conditions: phosphate buffer with glutathione.
For data set [7], the species on record is Homo sapiens. The description is as §1.
The species entered for data set [8] is Homo sapiens. Description: Selectivity ratio of IC50 for wild type human EGFR to IC50 for human recombinant N-terminal GST-tagged EGFR L858R/[…] double mutant.
Data set [9] deals with NCI-H1975. Description: Selectivity ratio of IC50 for EGFR L858R/[…] double mutant phosphorylation in human NCI-H1975 cells to IC50 for human recombinant N-terminal GST-tagged EGFR L858R/[…] double mutant. The data set is classed as cell-based.
Data set [10] concerns the target T1, Epidermal growth factor receptor. Put plainly: Inhibition of wild type human EGFR after 50 mins by HTRF assay.
The subject of the next data set is PC-9. Put plainly: Antitumor activity against human PC9 cells harboring EGFR exon 19 deletion activating mutant xenografted in SCID mouse assessed as tumor growth inhibition at 60 mg/kg/day, po after 7 days relative to vehicle-treated control. It counts as functional. As to conditions: read-out: TGI. (Xenograft models place foreign cells or tissue in a host animal.)

In a further data set the test system is A-431. Description: Antitumor activity against wild type human A431 cells xenografted in SCID mouse assessed as tumor growth inhibition at 60 mg/kg/day, po after 7 days relative to vehicle-treated control. The data set is classed as functional. As to conditions: read-out: TGI.
Data set [11] deals with Insulin-like growth factor 1 receptor (Homo sapiens) (UniProt P08069). Put plainly: Inhibition of IGF1R (unknown origin) at 1 uM relative to control. The essentials: (§2)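 Broad panel of >70 kinases run as biochemical assays at University of Dundee, compound tested at 1 μM; percent inhibition relative to control.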
In data set [12] the target is Myosin light chain kinase, smooth muscle (Homo sapiens) (UniProt Q15746). Put plainly: Inhibition of smMLCK (unknown origin) at 1 uM relative to control. A digest of the protocol: as §2
Data set [13] concerns the target Serine/threonine-protein kinase Chk2 (Homo sapiens) (UniProt O96017). Put plainly: Inhibition of CHK2 (unknown origin) at 1 uM relative to control. The essentials: as §2
Data set [14] addresses Insulin receptor (Homo sapiens) (UniProt P06213). Put plainly: Inhibition of insulin receptor (unknown origin) at 1 uM relative to control. A digest of the protocol: as §2
In data set [15] the target is Mitogen-activated protein kinase kinase kinase 11 (Homo sapiens) (UniProt Q16584). Put plainly: Inhibition of MAP3K11 (unknown origin) at 1 uM relative to control. A digest of the protocol:
as §2

In data set [16] the target is Vascular endothelial growth factor receptor 1 (Homo sapiens) (UniProt P17948). Put plainly: Inhibition of FLT1 (unknown origin) at 1 uM relative to control. The essentials: as §2
Data set [17] deals with T2, Lymphokine-activated killer T-cell-originated protein kinase (Homo sapiens) (UniProt Q96KB5).
T2 sequence (whole entry): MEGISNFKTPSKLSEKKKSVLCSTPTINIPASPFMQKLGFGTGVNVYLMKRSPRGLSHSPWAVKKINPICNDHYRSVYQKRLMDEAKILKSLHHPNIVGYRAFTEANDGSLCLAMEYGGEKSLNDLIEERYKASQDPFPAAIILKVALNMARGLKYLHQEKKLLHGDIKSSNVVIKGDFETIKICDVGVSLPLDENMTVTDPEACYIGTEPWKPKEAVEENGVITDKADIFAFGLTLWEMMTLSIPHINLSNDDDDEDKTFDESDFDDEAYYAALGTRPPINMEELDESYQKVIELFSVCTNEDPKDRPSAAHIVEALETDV
Put plainly: Inhibition of PBK (unknown origin) at 1 uM relative to control. The essentials:
as §2

In data set [18] the target is Calcium/calmodulin-dependent protein kinase kinase 2 (Homo sapiens) (UniProt Q96RR4). Put plainly: Inhibition of CAMKKbeta (unknown origin) at 1 uM relative to control. The essentials:
as §2

Data set [19] addresses Tyrosine-protein kinase BTK (Homo sapiens) (UniProt Q06187). Description: Inhibition of BTK (unknown origin) at 1 uM relative to control. A digest of the protocol:
as §2

Data set [20] deals with Maternal embryonic leucine zipper kinase (Homo sapiens) (UniProt Q14680). Description: Inhibition of MELK (unknown origin) at 1 uM relative to control. A digest of the protocol:
as §2

For data set [21], the system named is NCI-H1975. Description: Antitumor activity against human NCI-H1975 cells harboring EGFR L858R/[…] double mutant xenografted in SCID mouse assessed as tumor growth inhibition at 60 mg/kg/day, po after 7 days relative to vehicle-treated control. The data set is classed as functional. As to conditions: read-out: TGI.
The nature of data set [22]: Aqueous solubility of the compound. The data set is classed as physicochemical. As to conditions: buffer.

Chain of Epidermal growth factor receptor (Homo sapiens, UniProt P00533, L858R/T790M) (P00533 25-1210 T790M/L858R limits assumed): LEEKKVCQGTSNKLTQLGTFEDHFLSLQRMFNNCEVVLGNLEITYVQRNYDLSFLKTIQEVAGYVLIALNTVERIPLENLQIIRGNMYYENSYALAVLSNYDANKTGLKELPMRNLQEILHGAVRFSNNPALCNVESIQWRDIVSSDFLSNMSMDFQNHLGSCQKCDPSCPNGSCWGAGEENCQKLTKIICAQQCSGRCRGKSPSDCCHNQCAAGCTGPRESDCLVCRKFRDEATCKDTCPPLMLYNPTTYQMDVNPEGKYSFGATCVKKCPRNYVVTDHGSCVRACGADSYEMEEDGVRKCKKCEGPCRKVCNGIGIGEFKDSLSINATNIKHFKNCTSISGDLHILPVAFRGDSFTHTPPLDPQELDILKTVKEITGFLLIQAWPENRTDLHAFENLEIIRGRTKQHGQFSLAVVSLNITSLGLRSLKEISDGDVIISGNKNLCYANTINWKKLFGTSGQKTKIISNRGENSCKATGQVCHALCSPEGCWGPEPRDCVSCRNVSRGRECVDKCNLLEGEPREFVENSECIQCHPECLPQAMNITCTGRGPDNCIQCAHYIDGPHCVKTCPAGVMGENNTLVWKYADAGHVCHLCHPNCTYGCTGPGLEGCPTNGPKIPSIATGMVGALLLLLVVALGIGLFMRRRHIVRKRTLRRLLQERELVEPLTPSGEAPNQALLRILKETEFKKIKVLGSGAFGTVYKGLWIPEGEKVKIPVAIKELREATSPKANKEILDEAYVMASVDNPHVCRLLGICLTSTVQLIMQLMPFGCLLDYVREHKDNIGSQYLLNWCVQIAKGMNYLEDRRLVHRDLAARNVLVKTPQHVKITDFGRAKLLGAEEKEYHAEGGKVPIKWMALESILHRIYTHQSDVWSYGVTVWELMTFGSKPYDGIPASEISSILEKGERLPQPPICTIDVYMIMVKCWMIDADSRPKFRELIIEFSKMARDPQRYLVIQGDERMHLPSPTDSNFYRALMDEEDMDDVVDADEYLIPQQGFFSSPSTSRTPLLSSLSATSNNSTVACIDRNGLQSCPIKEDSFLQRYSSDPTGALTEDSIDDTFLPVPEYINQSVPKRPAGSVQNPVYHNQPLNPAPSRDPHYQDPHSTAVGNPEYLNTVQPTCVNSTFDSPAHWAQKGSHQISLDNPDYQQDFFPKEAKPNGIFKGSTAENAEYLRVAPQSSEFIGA
Chain of Epidermal growth factor receptor (Homo sapiens, UniProt P00533, EX19DEL) (P00533 whole entry, looked up, stated change not applied): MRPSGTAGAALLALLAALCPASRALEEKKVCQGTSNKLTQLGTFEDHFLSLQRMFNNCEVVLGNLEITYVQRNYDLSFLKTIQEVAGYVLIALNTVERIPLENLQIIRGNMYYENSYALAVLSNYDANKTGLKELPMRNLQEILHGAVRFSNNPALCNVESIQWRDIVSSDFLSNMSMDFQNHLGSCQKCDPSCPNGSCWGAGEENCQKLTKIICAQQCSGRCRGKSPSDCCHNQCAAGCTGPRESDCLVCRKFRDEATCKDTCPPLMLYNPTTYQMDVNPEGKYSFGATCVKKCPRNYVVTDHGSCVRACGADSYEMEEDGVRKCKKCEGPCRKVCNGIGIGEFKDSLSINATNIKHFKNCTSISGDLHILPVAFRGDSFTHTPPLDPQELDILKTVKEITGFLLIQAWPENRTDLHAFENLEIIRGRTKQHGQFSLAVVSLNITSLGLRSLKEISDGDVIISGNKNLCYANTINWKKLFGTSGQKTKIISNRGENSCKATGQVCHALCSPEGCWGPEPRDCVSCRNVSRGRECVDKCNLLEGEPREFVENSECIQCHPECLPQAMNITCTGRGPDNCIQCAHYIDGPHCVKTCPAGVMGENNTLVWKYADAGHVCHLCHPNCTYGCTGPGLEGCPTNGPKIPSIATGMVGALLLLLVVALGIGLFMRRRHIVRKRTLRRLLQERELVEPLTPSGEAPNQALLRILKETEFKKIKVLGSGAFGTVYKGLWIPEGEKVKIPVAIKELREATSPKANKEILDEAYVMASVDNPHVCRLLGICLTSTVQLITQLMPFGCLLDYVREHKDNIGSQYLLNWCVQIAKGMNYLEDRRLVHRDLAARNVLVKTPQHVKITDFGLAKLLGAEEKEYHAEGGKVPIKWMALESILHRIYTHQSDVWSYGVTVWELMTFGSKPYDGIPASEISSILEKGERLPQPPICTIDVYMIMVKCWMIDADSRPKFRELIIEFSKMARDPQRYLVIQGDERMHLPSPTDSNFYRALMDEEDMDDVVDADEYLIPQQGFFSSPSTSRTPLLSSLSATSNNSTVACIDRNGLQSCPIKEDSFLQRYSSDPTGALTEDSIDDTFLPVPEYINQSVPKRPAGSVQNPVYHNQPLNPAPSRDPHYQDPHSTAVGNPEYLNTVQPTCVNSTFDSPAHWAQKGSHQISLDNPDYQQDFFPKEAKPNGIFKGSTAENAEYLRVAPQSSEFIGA
T1 sequence (P00533 whole entry): as the sequence (P00533 whole entry, looked up, stated change not applied) above
Chain of Serine/threonine-protein kinase Chk2 (Homo sapiens) (O96017 whole entry): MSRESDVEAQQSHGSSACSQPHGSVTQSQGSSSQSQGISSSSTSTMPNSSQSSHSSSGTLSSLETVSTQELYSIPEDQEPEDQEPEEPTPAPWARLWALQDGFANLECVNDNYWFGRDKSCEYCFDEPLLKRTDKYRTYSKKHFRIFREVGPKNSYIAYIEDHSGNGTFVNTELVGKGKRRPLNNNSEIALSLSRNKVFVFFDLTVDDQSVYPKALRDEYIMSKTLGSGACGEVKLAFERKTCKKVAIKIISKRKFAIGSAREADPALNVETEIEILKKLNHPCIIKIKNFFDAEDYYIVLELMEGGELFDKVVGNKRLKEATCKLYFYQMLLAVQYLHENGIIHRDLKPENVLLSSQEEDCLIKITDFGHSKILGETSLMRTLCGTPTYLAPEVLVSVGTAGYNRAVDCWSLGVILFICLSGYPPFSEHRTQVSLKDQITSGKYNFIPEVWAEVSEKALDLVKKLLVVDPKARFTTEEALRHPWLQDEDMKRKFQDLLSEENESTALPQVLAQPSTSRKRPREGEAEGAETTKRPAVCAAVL
Chain of Tyrosine-protein kinase BTK (Homo sapiens) (Q06187 whole entry): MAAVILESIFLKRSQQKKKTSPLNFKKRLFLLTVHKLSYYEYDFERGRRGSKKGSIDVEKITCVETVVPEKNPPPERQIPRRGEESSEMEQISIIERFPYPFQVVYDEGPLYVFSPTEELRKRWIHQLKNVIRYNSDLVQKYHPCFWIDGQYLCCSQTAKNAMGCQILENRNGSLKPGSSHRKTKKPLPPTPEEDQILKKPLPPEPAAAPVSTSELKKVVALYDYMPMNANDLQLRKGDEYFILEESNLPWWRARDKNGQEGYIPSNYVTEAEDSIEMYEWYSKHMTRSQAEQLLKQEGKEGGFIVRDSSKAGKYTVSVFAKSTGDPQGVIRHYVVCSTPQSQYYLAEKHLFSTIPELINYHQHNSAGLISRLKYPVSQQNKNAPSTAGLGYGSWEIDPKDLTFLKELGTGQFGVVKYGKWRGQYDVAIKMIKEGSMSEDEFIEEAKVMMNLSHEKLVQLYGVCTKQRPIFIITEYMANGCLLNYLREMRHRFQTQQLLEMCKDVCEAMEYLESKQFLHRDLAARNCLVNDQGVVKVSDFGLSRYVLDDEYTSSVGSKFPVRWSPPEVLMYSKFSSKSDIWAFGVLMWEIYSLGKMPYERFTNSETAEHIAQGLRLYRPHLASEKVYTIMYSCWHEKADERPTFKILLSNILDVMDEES

As to `C=CC(=O)Nc1ccc(Nc2ncc(Cl)c(-c3c[nH]c4ccccc34)n2)cc1`, the IC50 in data set [1] was 19000 nM; in data set [2] it was 320 nM; in data set [3], 12900 nM; in [4], more than 30000 nM.
The compound `COc1ccc(NC(=O)/C=C/CN(C)C)cc1Nc1ncc([S+](C)[O-])c(-c2cnn3ccccc23)n1` (centres undefined) had a pH-dependent lipophilicity (logD) in data set [5] of 1.3. In addition, the IC50 in data set [1] is 1300 nM; in data set [3], 15200 nM; in data set [4], more than 30000 nM.
The like results for `C=CC(=O)Nc1cc(Nc2nccc(-c3c[nH]c4ccccc34)n2)c(OC)cc1N1CCN(C)CC1` were, in that order, 3.4, 17 nM, 68 nM and 1300 nM.
As for `C=CC(=O)Nc1cc(Nc2nccc(-c3cnn4ccccc34)n2)c(OC)cc1N1CCN(C)CC1`, the concentration for half-maximal inhibition (IC50) in [1] stood at 140 nM; in data set [4] it was 19000 nM.
`COc1ccc(NC(=O)/C=C/CN(C)C)cc1Nc1ncc(F)c(-c2cnn3ccccc23)n1` gave a logD in data set [5] of 3.3. Also, the results for the half-inhibitory concentration (IC50) in data set [1], in [3] and in [4] were 380 nM, 220 nM and 19000 nM, respectively.
As for `C=CC(=O)Nc1cc(Nc2ncc(Cl)c(-c3c[nH]c4ccccc34)n2)c(OC)cc1N1CCN(C)CC1`, the IC50 in data set [1] was 23 nM.
As for `C=CC(=O)Nc1ccc(OC)c(Nc2ncc(Cl)c(-c3c[nH]c4ccccc34)n2)c1`, the pH-dependent lipophilicity (logD) in data set [5] is more than 4.3. Besides, the IC50 was 29 nM in data set [1], 6.3 nM in data set [2], 22 nM in data set [3] and 550 nM in [4].
As for `C=CC(=O)N1CCc2cc(OC)c(Nc3ncc(Cl)c(-c4c[nH]c5ccccc45)n3)cc21`, the half-maximal inhibitory concentration (IC50) in data set [1] was 2800 nM; in data set [2], 52 nM; in data set [3], 2100 nM; in data set [4], more than 30000 nM.
The matching figures for `COc1ccc(NC(=O)CC#N)cc1Nc1ncc(Cl)c(-c2c[nH]c3ccccc23)n1`: 1800 nM, 65 nM, 2800 nM and more than 30000 nM.
Turning to `C=CC(=O)Nc1cccc(Nc2ncc(Cl)c(-c3c[nH]c4ccccc34)n2)c1`, in data set [5], the log distribution coefficient (logD) is more than 4.3. Also, the IC50 in data set [1] was 270 nM; in data set [2], 53 nM; in [3], 81 nM; in data set [4] it was 3500 nM.
`COc1ccc(NC(=O)CCCN(C)C)cc1Nc1ncc(Cl)c(-c2cnn3ccccc23)n1`: the IC50 in data set [2] came to 18 nM; in [3] it was 2300 nM.
In data set [5], `C=CC(=O)Nc1ccc(OC)c(Nc2ncc(Cl)c(-c3cnn4ccccc34)n2)c1` showed a pH-dependent lipophilicity (logD) of more than 4.3. Besides, the concentration for half-maximal inhibition (IC50) in data set [1] is 150 nM; in data set [3], 33 nM; in [4], 12800 nM.
With `COc1ccc(NC(=O)/C=C/CN(C)C)cc1Nc1ncc(C)c(-c2cnn3ccccc23)n1`, the values for the IC50 in data set [1], in data set [3] and in [4] were 250 nM, 290 nM and 24000 nM, respectively.
Regarding `CN(C)C/C=C/C(=O)Nc1cc2c(Nc3ccc(F)c(Cl)c3)ncnc2cc1O[C@H]1CCOC1` [AFATINIB], the half-life at 50 µM in data set [6] was found to be 25 min.
Consider `COc1cc2ncnc(Nc3ccc(F)c(Cl)c3)c2cc1NC(=O)/C=C/CN1CCCCC1`, for which, in the data set filed under Homo sapiens [7], the inhibition entry is “Active”.
`COc1ccc(NC(=O)/C=C/CN(C)C)cc1Nc1ncc(Cl)c(-c2c[nH]c3ccccc23)n1`: the values for the 50% inhibitory concentration (IC50) in data set [1], in data set [3] and in data set [4] were 85 nM, 53 nM and 1550 nM, respectively.
As for `C=CC(=O)Nc1cc2c(Nc3ccc(F)c(Cl)c3)ncnc2cc1OCCCN1CCOCC1`, the inhibition entry in the data set filed under Homo sapiens [7] is “Active”.
Regarding `COc1ccc(NC(=O)/C=C/CN(C)C)cc1Nc1nccc(-c2cnn3ccccc23)n1`, the figures for the IC50 in data set [1], in data set [3] and in data set [4] were 390 nM, 250 nM and 20000 nM, respectively.
As to `COc1cc(N2CCN(C(C)=O)CC2)ccc1Nc1ncc(Cl)c(-c2c[nH]c3ccccc23)n1`, the results for the Ratio IC50 in the data set listed under Homo sapiens [8] and in the data set with NCI-H1975 [9] were 88 and 90, respectively. The IC50 worked out at 790 nM in data set [10], 9 nM in data set [2] and 770 nM in data set [3].
Regarding `COc1ccc(NC(=O)/C=C/CN(C)C)cc1Nc1ncc(Cl)c(-c2cnn3ccccc23)n1`, the inhibition in vivo at 60 mg/kg/day with PC-9 was 134%; in the data set on A-431 it was 46%; in the data set with NCI-H1975 [21], 105%. Besides, the inhibition in [11], in data set [12], in [13], in data set [14], in data set [15] and in data set [16] was more than 75% each time. The inhibition in [17], in data set [18], in data set [19] and in data set [20] was more than 75% in each case.
`C=CC(=O)Nc1ccccc1`: in data set [22], the solubility result is recorded as “soluble”.

Broadly, the IC50 is the concentration at which inhibition is half-maximal. The logD is lipophilicity at a set pH, counting ionised and neutral species. Read a low logD as a more hydrophilic compound. The term half-life denotes how long it takes for the measured level to halve. By inhibition is commonly meant the share of the control response that was lost under treatment.
